From ChEMBL document CHEMBL4321823, “Benzyl Phenylsemicarbazides: A Chemistry-Driven Approach Leading to G Protein-Biased Dopamine D4 Receptor Agonists with High Subtype Selectivity” (J Med Chem, 2019)

Experiments:
Assay type in all cases: cell-based
Homo sapiens [1] = organism: Homo sapiens; experiment: Selectivity index, ratio of Ki for displacement of [3H] Spiperone from human D2L receptor expressed in CHO cells to Ki for displacement of [3H] Spiperone from human D4.4 receptor expressed in CHO cells
Outline: (§1)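 Competition binding against [3H]spiperone on membranes of CHO cells stably expressing cloned human D2L, D2S, D3 or D4.4 receptors. Ki from monophasic curve fits; mean ± SEM of three to seven experiments, each in triplicate. Selectivity calculated as Ki(D2L, D2S or D3) divided by Ki(D4.4).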

Homo sapiens [2] = organism: Homo sapiens; experiment: Selectivity index, ratio of Ki for displacement of [3H] Spiperone from human D2S receptor expressed in CHO cells to Ki for displacement of [3H] Spiperone from human D4.4 receptor expressed in CHO cells; outline: as §1
D(4) dopamine receptor = molecular target: T1, D(4) dopamine receptor (Homo sapiens, UniProt P21917); experiment: Displacement of [3H] Spiperone from human D4.4 receptor expressed in CHO cells by competitive radioligand binding assay
T1 sequence (P21917 whole entry): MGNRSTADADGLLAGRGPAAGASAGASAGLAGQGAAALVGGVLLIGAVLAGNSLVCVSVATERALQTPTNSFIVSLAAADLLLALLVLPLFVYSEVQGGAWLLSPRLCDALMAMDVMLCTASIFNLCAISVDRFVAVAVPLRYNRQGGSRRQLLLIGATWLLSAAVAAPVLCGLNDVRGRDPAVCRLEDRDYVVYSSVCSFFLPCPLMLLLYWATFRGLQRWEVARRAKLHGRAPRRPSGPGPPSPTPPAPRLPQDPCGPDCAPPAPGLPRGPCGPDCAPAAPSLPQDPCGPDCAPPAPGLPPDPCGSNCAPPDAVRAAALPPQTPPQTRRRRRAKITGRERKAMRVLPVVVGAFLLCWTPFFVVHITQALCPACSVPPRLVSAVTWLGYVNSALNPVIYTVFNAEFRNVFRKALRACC

D(2) dopamine receptor [3] = molecular target: T2, D(2) dopamine receptor (Homo sapiens, UniProt P14416); experiment: Displacement of [3H] Spiperone from human D2L receptor expressed in CHO cells by competitive radioligand binding assay
T2 sequence (P14416 whole entry): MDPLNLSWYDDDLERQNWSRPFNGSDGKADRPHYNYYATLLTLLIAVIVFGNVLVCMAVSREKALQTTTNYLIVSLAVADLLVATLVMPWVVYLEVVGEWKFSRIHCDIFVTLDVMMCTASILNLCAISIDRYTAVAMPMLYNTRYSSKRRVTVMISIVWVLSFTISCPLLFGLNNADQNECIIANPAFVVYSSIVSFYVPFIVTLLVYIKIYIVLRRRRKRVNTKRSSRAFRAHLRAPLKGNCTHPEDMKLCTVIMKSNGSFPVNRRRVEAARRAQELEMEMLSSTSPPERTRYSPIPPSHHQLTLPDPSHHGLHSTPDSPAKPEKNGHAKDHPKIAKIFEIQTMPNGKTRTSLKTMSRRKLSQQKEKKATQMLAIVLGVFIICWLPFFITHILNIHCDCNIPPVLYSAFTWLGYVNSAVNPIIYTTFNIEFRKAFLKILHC

D(3) dopamine receptor = D(3) dopamine receptor (Homo sapiens, UniProt P35462); experiment: Displacement of [3H] Spiperone from human D3 receptor expressed in CHO cells by competitive radioligand binding assay
Chain of D(3) dopamine receptor (P35462 whole entry): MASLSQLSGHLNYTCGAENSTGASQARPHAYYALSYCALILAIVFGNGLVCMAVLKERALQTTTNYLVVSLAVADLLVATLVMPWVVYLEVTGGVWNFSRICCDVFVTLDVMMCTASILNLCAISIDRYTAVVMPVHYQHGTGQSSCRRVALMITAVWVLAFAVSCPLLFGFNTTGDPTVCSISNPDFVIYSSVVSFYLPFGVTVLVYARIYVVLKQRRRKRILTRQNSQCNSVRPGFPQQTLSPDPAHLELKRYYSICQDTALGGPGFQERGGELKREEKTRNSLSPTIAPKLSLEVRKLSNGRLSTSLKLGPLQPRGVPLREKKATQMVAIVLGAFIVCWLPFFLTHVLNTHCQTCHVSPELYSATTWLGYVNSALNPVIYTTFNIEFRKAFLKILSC

Homo sapiens [4] = organism: Homo sapiens; experiment: Selectivity index, ratio of Ki for displacement of [3H] Spiperone from human D3 receptor expressed in CHO cells to Ki for displacement of [3H] Spiperone from human D4.4 receptor expressed in CHO cells; outline: as §1
D(2) dopamine receptor [5] = molecular target: T2, D(2) dopamine receptor; experiment: Displacement of [3H] Spiperone from human D2S receptor expressed in CHO cells by competitive radioligand binding assay

SMILES	Ki (D(4) dopamine receptor) [nM]	Ki (D(2) dopamine receptor [3]) [nM]	Ki (D(3) dopamine receptor) [nM]	Ki (D(2) dopamine receptor [5]) [nM]	Ratio Ki (Homo sapiens [1])	Ratio Ki (Homo sapiens [2])	Ratio Ki (Homo sapiens [4])
O=C(NCCCN1CCN(c2ccc(I)cc2)CC1)NN(Cc1ccccc1)c1ccccc1	21	690	1300	670	33	32	62
O=C(NCCCN1CCN(c2ncccn2)CC1)NN(Cc1ccc(F)cc1)c1ccccc1	19	430	1900	310	23	16	100
O=C(NCCN1CCN(c2ccc(I)cc2)CC1)NN(Cc1ccccc1)c1ccccc1	44	490	1800	510	11	12	38
COc1ccccc1N1CCN(CCNC(=O)NN(Cc2ccccc2)c2ccc(F)cc2)CC1	9	100	700	71	11	7.9	78
O=C(NCCCN1CCN(c2ccc(Br)cc2)CC1)NN(Cc1ccc(F)cc1)c1ccccc1	46	790	1400	620	17	13	30
Cc1cccc(C(=O)NCN2CCN(c3ccccc3C#N)CC2)c1 [PD-168,077]	–	2300	4700	1100	–	–	–
C=CCN(NC(=O)NCCCN1CCN(c2ccccc2OC)CC1)c1ccc(OC)cc1	61	180	660	340	3	5.6	11
O=C(NCCCN1CCN(c2ccc(Cl)cc2)CC1)NN(Cc1ccccc1)c1ccccc1	9.7	640	1100	410	66	42	110
O=C(NCCCN1CCN(c2ccc(Br)cc2)CC1)NN(Cc1ccccc1)c1ccccc1	14	–	1500	–	–	–	–

Compounds with a lower Ki (D(3) dopamine receptor), results first:

Ki (D(4) dopamine receptor) [nM]	Ki (D(2) dopamine receptor [3]) [nM]	Ki (D(3) dopamine receptor) [nM]	Ki (D(2) dopamine receptor [5]) [nM]	SMILES	Ratio Ki (Homo sapiens [1])	Ratio Ki (Homo sapiens [2])	Ratio Ki (Homo sapiens [4])
12	150	280	94	COc1ccccc1N1CCN(CCCNC(=O)NN(Cc2ccc(C#N)cc2)c2ccc(Cl)cc2Cl)CC1	13	7.8	23
20	110	140	51	COc1ccccc1N1CCN(CCCNC(=O)/N=N/c2ccc(F)cc2)CC1	5.5	2.6	7
2.6	41	95	26	COc1ccccc1N1CCN(CCCNC(=O)NN(Cc2ccccc2F)c2ccc(Cl)cc2)CC1	16	10	36
3.3	45	92	22	COc1ccccc1N1CCN(CCCNC(=O)NN(Cc2ccccc2F)c2ccc(Br)cc2)CC1	14	6.7	28
3.8	73	88	46	COc1ccccc1N1CCN(CCCNC(=O)NN(Cc2cccc(F)c2)c2ccc(F)cc2)CC1	19	12	23
6.2	59	86	35	COc1ccc(N(Cc2cccc(F)c2)NC(=O)NCCCN2CCN(c3ccccc3OC)CC2)cc1	10	5.6	14
4.6	77	85	30	COc1ccccc1N1CCN(CCCNC(=O)NN(Cc2ccc(F)cc2)c2ccc(F)cc2)CC1	17	6.5	18
–	–	3.1	–	COc1ccccc1N1CCN(CCCCNC(=O)/N=N/c2ccc(F)cc2)CC1	0.4	0.36	0.033
